58 molecules from ChEMBL document CHEMBL1132694, “Discovery and structure-activity relationships of imidazole-containing tetrahydrobenzodiazepine inhibitors of farnesyltransferase” (J Med Chem, 1999) can be followed below.

For assay [1], the target named is T1, Protein farnesyltransferase (Homo sapiens, UniProt P49354+P49356). The assay is described as follows: Inhibitory activity against human purified recombinant farnesyltransferase (hFT). It is filed as protein-complex assay. The procedure, abridged: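 Purified (>90%) recombinant human FT at 0.3 nM, with 10 μM ZnCl2. Activity was measured as incorporation of tritium from [3H]farnesyl pyrophosphate into recombinant human H-Ras. Result reported as IC50.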

The test system of assay [2] is Rat1. The assay is described as follows: Inhibition of anchorage independent growth of H-Ras transformed Rat-1 cells. It is filed as functional, cell-based.
Assay [3] has as its target T1, Protein farnesyltransferase. As to the kind of experiment: Phenotypic reversion of H-Ras transformed NIH3T3 cells at 5 uM. It is filed as functional, cell-based. The following applies: Mus musculus.
Assay [4] shares this target. The assay is described as follows: Phenotypic reversion of H-Ras transformed NIH3T3 cells at 1.25 uM. It is filed as functional, cell-based. The following applies: Mus musculus.
For assay [5] the target is unchanged. The assay is described as follows: Phenotypic reversion of H-Ras transformed NIH3T3 cells by the compound at a concentration of 10 uM. It is filed as functional, cell-based. The following applies: Mus musculus.
The subject of assay [6] is Mus musculus. As to the kind of experiment: In vivo antitumor activity against Rat-1 tumors in mice at 10 mg/kg. It is filed as functional. The procedure, abridged: (§1)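 Female athymic Balb/c-background mice (18-22 g) were implanted ip with 1 × 10^6 in vitro-propagated H-Ras-transformed Rat-1 fibroblasts. Dosing was ip, once daily for 7 days from day 1, with compound in 10% ethanol/sterile water given within 1 h of dissolution. Groups were typically 6 treated and 8 control mice. Read-out was median survival as %T/C, with ≥125% counted active (Gehan's generalized Wilcoxon test).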

The test system of assay [7] is Mus musculus. The assay is described as follows: In vivo antitumor activity against Rat-1 tumors in mice at 90 mg/kg. It is filed as functional. The procedure, abridged: as §1
For assay [8], the target named is T1, Protein farnesyltransferase. The assay is described as follows: Inhibition of human purified recombinant farnesyltransferase (hFT) at 90 uM. It is filed as protein-complex assay.

One may read the IC50 as the concentration that inhibits the measured activity by half. In the case of `O=C(c1cccc2ccccc12)N1CCN(Cc2cnc[nH]2)c2ccc(Br)cc2C1`, in assay [1], the IC50 turned out to be 228 nM.
Still for that read-out and setting: the result for `COc1ccc2ccccc2c1C(=O)N1CCN(Cc2cnc[nH]2)c2ccc(-c3ccccc3)cc2C1` reads 58 nM; that for `O=C(N1CCN(Cc2cnc[nH]2)c2ccc(-c3ccccc3)cc2C1)N1CCCc2ccccc21`, 205 nM.
As usually defined, the EC50 is the concentration at which the effect is half-maximal. A low value points to an effect from little substance. `COC(=O)c1ccccc1S(=O)(=O)N1CCN(Cc2c[nH]cn2)c2ccccc2C1`: in assay [2], the EC50 stood at 1600 nM. Further, the IC50 in assay [1] turned out to be 720 nM.
Take `CC(=O)Nc1ccc2c(c1)N(Cc1c[nH]cn1)CCN(C(=O)c1cccc3ccccc13)C2`: the Reversion activity in assay [3] and in assay [4] was 0% in each case.
For `N#C/N=C(/Nc1ccc(Cl)cc1)N1CCN(Cc2c[nH]cn2)c2ccc(-c3ccccc3)cc2C1`, the results for the Reversion activity in assay [3] and in assay [4] were 5% and 0%, respectively.
On to `O=C(c1cccc2ccccc12)N1CCN(Cc2c[nH]cn2)Cc2ccccc21`, for which the half-maximal effective concentration (EC50) in assay [2] was found to be 3000 nM. The same molecule returned a Reversion activity in assay [5] of 0%.
The molecule `O=C(c1cccc2ccccc12)N1CCN(Cc2c[nH]cn2)c2ccc(-c3cccnc3)cc2C1` yielded an EC50 in assay [2] of 1000 nM. The Reversion activity in assay [3] stood at 70%; in assay [4], 0%. Further, the IC50 in assay [1] came out at 145 nM.
For `COc1ccc(C(=O)C(=O)N2CCN(Cc3cnc[nH]3)c3ccc(-c4ccccc4)cc3C2)cc1`, in assay [1], the IC50 is 91 nM.
`COc1ccc(C(=O)C(=O)N2CCN(Cc3c[nH]cn3)c3ccc(-c4ccccc4)cc3C2)cc1`: in assay [2], the response was half-maximal at 900 nM (EC50). The Reversion activity in assay [3] was 90%; in assay [4], 0%.
For the molecule `NCCc1nc(CN2CCN(C(=O)c3cccc4ccccc34)Cc3ccccc32)c[nH]1`, the IC50 in assay [1] was determined as 1300 nM.
For `N#CN=C(Nc1ccc(Cl)cc1)N1CCN(Cc2cnc[nH]2)c2ccc(-c3ccccc3)cc2C1`, the IC50 in assay [1] turned out to be 1420 nM.
The T/C is the result in the treated group divided by that in the control group, in per cent. For the molecule `O=C(Nc1ccc2c(c1)N(Cc1c[nH]cn1)CCN(C(=O)c1cccc3ccccc13)C2)C1CCCCC1`, the T/C in assay [6] is on record as 138%. The same molecule returned an EC50 in assay [2] of 340 nM. Moreover, the Reversion activity in assay [3] amounted to 45%; in assay [4], 0%. Further, the IC50 in assay [1] amounted to 18.1 nM.
For `O=C(c1ccccc1SCCO)N1CCN(Cc2cnc[nH]2)c2ccc(-c3ccccc3)cc2C1`, the IC50 in assay [1] is 124 nM.
In assay [7], `O=C(c1cccc2ccccc12)N1CCN(Cc2c[nH]cn2)c2ccc(-c3ccncc3)cc2C1` returned a T/C of 108%. In assay [2], this molecule showed an EC50 of 200 nM. For the same molecule, the figures for the Reversion activity in assay [3] and in assay [4] were 95% and 60%, respectively. Besides, in assay [1], the IC50 was 15.4 nM.
With `O=C(Nc1ccc2c(c1)N(Cc1cnc[nH]1)CCN(C(=O)c1cccc3ccccc13)C2)OC1CCCCC1`, the IC50 in assay [1] came to 28 nM.
On the same count and under the same terms, to `O=C(c1cccc2ccccc12)N1CCN(Cc2cnc[nH]2)Cc2ccccc21` belongs 2800 nM.
For the molecule `O=C(c1cccc2ccccc12)N1CCN(Cc2cnc[nH]2)c2ccc(C3CCCCC3)cc2C1`, the IC50 in assay [1] is 186 nM.
`O=C(c1ccccc1NCc1ccccc1)N1CCN(Cc2cnc[nH]2)c2ccccc2C1` had an EC50 in assay [2] of 2400 nM. In addition, the IC50 in assay [1] was 600 nM.
As for `COCC[C@H]1CN(C(=O)c2cccc3ccccc23)CCN1CCc1c[nH]cn1`, the IC50 in assay [1] was found to be 3200 nM.
`O=C(c1cccc2ccccc12)N1CCN(Cc2c[nH]cn2)c2ccc(Br)cc2C1`: the Reversion activity in assay [3] amounted to 5%; in assay [4], 0%.
For the molecule `O=C(N1CCN(Cc2cnc[nH]2)c2ccccc2C1)N(c1ccccc1)c1ccccc1`, in assay [1], the IC50 stood at 1200 nM.
In assay [5], `O=C(c1cccc2ccccc12)N1CCN(CCc2c[nH]cn2)c2ccccc2C1` showed a Reversion activity of 20%. The IC50 in assay [1] is 340 nM.
For the molecule `O=S(=O)(c1cccc2ccccc12)N1CCN(Cc2c[nH]cn2)c2ccccc2C1`, the IC50 in assay [1] was 480 nM.
On to `c1ccc(-c2ccc3c(c2)CN(Cc2cccc4ccccc24)CCN3Cc2c[nH]cn2)cc1`, for which the Reversion activity in assay [3] and in assay [4] was 0% throughout.
In the case of `O=C(c1ccccc1OC(F)(F)F)N1CCN(Cc2c[nH]cn2)c2ccc(-c3ccncc3)cc2C1`, the EC50 in assay [2] was 160 nM. The results for the Reversion activity in assay [3] and in assay [4] were 95% and 85%, respectively.
Take `O=C(c1cccc2ccccc12)N1CCN(Cc2cncn2Cc2ccccc2)c2ccccc2C1`: the IC50 in assay [1] was 1100 nM.
In the case of `O=C(c1cccc2ccccc12)N1CCN(Cc2c[nH]cn2)c2ccccc2C1`, in assay [2], a half-maximal response (EC50) required 6000 nM. Moreover, in assay [5], the Reversion activity came out at 0%. Further, the IC50 in assay [1] is 460 nM.
With `O=C(c1cccc2ccccc12)N1CCN(Cc2ncc[nH]2)c2ccccc2C1`, in assay [1], the IC50 amounted to 21000 nM.
Regarding `O=C(N1CCN(Cc2c[nH]cn2)c2ccc(-c3ccccc3)cc2C1)N1CCCc2ccccc21`, the Reversion activity in assay [3] worked out at 40%; in assay [4], 0%.
Consider `COc1ccc2ccccc2c1C(=O)N1CCN(Cc2c[nH]cn2)c2ccc(-c3ccccc3)cc2C1`, for which the EC50 in assay [2] came to 550 nM. The Reversion activity in assay [3] is 95%; in assay [4], 85%.
Turning to `O=C(c1cccc2ccccc12)N1CCN(Cc2cnc[nH]2)c2ccc(-c3ccccc3)cc2C1`, the IC50 in assay [1] amounted to 95 nM.
The term inhibition denotes the share of the control response that was lost under treatment. As to `COCC[C@H]1CN(C(=O)c2cccc3ccccc23)CCN1C(=O)c1c[nH]cn1`, the inhibition in assay [8] turned out to be 51%.
`Cc1cccc2c1N(Cc1c[nH]cn1)CCN(C(=O)c1cccc3ccccc13)C2` returned an EC50 in assay [2] of 12000 nM. Moreover, the Reversion activity in assay [3] is 35%; in assay [4], 0%. Further, the IC50 in assay [1] is 350 nM.
On to `O=C(c1ccccc1SCCO)N1CCN(Cc2c[nH]cn2)c2ccc(-c3ccccc3)cc2C1`, for which a half-maximal response in assay [2] (EC50) required 200 nM. Further, the figures for the Reversion activity in assay [3] and in assay [4] were 90% and 0%, respectively.
Turning to `O=C(c1cccc2ccccc12)N1CCN(Cc2cnc[nH]2)c2cc(Cl)ccc2C1`, in assay [1], the IC50 turned out to be 540 nM.
Regarding `COCC[C@H]1CN(C(=O)c2cccc3ccccc23)CCN1C(=O)Cc1cnc[nH]1`, the IC50 in assay [1] stood at 34000 nM.
With `O=C(Nc1ccc2c(c1)N(Cc1c[nH]cn1)CCN(C(=O)c1cccc3ccccc13)C2)OC1CCCCC1`, in assay [2], the response was half-maximal at 110 nM (EC50). Moreover, the values for the Reversion activity in assay [3] and in assay [4] were 95% and 40%, respectively.
Take `O=C(c1cccc2ccccc12)N1CCN(Cc2c[nH]cn2)c2cc(NS(=O)(=O)c3ccccc3)ccc2C1`: the midpoint of the response in assay [2], the EC50, lay at 11000 nM. In addition, the Reversion activity in assay [3] and in assay [4] was 0% in each case. Besides, the IC50 in assay [1] is 249 nM.
Consider `NCc1ncc(CN2CCN(C(=O)c3cccc4ccccc34)Cc3ccccc32)[nH]1`, for which, in assay [1], the IC50 was found to be 840 nM.
On the same count and under the same terms, to `COCC[C@H]1CN(C(=O)c2cccc3ccccc23)CCN1C(=O)CCc1cnc[nH]1` belongs 27000 nM.
In the case of `c1ccc(-c2ccc3c(c2)CN(c2nnnn2-c2ccccc2)CCN3Cc2c[nH]cn2)cc1`, the Reversion activity in assay [3] and in assay [4] was 0% in each case.
For `O=C(c1ccccc1-c1ccccc1)N1CCN(Cc2c[nH]cn2)c2ccccc2C1`, the EC50 in assay [2] amounted to 700 nM. The molecule also displayed a Reversion activity in assay [5] of 25%.
As for `O=C(c1cccc2ccccc12)N1CCN(Cc2c[nH]cn2)c2ccc(-c3ccccn3)cc2C1`, the Reversion activity in assay [3] and in assay [4] was 0% throughout. Moreover, in assay [1], the IC50 amounted to 177 nM.
On to `O=C(c1ccccc1OC(F)(F)F)N1CCN(Cc2cnc[nH]2)c2ccc(-c3ccncc3)cc2C1`, for which the IC50 in assay [1] turned out to be 24 nM.
Turning to `COCC[C@H]1CN(C(=O)c2cccc3ccccc23)CCN1Cc1c[nH]cn1`, the IC50 in assay [1] is 1300 nM.
Regarding `O=C(Nc1ccc2c(c1)N(Cc1c[nH]cn1)CCN(C(=O)c1cccc3ccccc13)C2)NC1CCCCC1`, in assay [2], the response was half-maximal at 4000 nM (EC50). For the same molecule, the Reversion activity in assay [3] and in assay [4] was 0% each time. Further, the IC50 in assay [1] is 35.5 nM.
As for `O=C(c1cccc2ccccc12)N1CCN(Cc2c[nH]cn2)c2ccc(C3CCCCC3)cc2C1`, the Reversion activity amounted to 20% in assay [3] and 0% in assay [4].
Consider `O=C(c1ccccc1-c1ccccc1)N1CCN(Cc2cnc[nH]2)c2ccccc2C1`, for which the IC50 in assay [1] was found to be 320 nM.
Regarding `c1ccc(-c2ccc3c(c2)CN(Cc2cccc4ccccc24)CCN3Cc2cnc[nH]2)cc1`, the IC50 in assay [1] was determined as 2970 nM.
Take `O=S(=O)(c1cccc2ccccc12)N1CCN(Cc2c[nH]cn2)c2ccc(-c3ccccc3)cc2C1`: the Reversion activity in assay [3] amounted to 25%; in assay [4] it was 0%. The IC50 in assay [1] was found to be 426 nM.
In turn, `O=C(Nc1ccc2c(c1)N(Cc1c[nH]cn1)CCN(C(=O)c1cccc3ccccc13)C2)c1ccccc1` registered a T/C in assay [7] of 128%. In assay [2], this molecule came in with an EC50 of 300 nM. Also, the Reversion activity in assay [3] is 75%; in assay [4], 0%. The IC50 in assay [1] came to 28.5 nM.
As to `CC(=O)Nc1ccc2c(c1)N(Cc1cnc[nH]1)CCN(C(=O)c1cccc3ccccc13)C2`, the IC50 in assay [1] amounted to 168 nM.
With `Nc1ccc2c(c1)N(Cc1cnc[nH]1)CCN(C(=O)c1cccc3ccccc13)C2`, in assay [2], the EC50 was 2400 nM. In assay [1], the half-inhibitory concentration (IC50) is 1000 nM.
For the molecule `O=C(Cc1ccccc1Oc1ccccc1)N1CCN(Cc2c[nH]cn2)c2ccccc2C1`, the IC50 in assay [1] is 700 nM.
For `COCC[C@H]1CN(C(=O)c2cccc3ccccc23)CCN1CCCc1c[nH]cn1`, the IC50 in assay [1] came to 10000 nM.
Consider `O=C(c1cccc2ccccc12)N1CCN(CCCc2ncc[nH]2)c2ccccc2C1`, for which the IC50 in assay [1] is 590 nM.
Turning to `c1ccc(-c2ccc3c(c2)CN(c2nnnn2-c2ccccc2)CCN3Cc2cnc[nH]2)cc1`, in assay [1], the IC50 was found to be 702 nM.
